The values below come from ChEMBL document CHEMBL4118027, “Preussilides A-F, Bicyclic Polyketides from the Endophytic Fungus Preussia similis with Antiproliferative Activity” (J Nat Prod, 2017).

As usually defined, the IC50 is the concentration at which inhibition is half-maximal.

The subject of one assay is Yamadazyma tenuis. Kind of assay: Antifungal activity against Candida tenuis MUCL 29892 by serial dilution method. The format is functional, organism-based.
The subject of assay [1] is U2OS. In words: Induction of apoptosis in human U2OS cells assessed as caspase-3/7 cleavage at 5 ug/ml after 18 hrs by caspase-3/7 green reagent based flow cytometry (reference value: 8.04%).
In assay [2] the test system is U2OS. In words: Cell cycle arrest in human U2OS cells assessed as small cells with reduced nuclear size at 5 ug/ml after 18 hrs by propidium iodide staining based flow cytometry (reference value: 0.19%). Type of assay: functional. More on the design: scale not given: the % may be the effect or the level left. A digest of the protocol: (§1)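 U2OS were seeded at 7 × 10^5/well in six-well plates and exposed to 5 or 10 μg/mL for 18 h after spreading, with untreated and DMSO mock controls. Cells were trypsinized, fixed in 2% PFA/PBS, then in ice-cold methanol 30 min. Staining: anti-tubulin/anti-lamin antibodies plus RNase A and propidium iodide. Flow cytometry assigned G1, S, G2-M and sub-G1 by DNA content.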
(In general: Flow cytometry measures light scatter and fluorescence of single cells or particles in a stream.)

Another assay relates to A-431. Kind of assay: Cytotoxicity against human A431 cells assessed as reduction in cell viability after 5 days by MTT assay. The format is functional, cell-based. As to conditions: A-431, 120 h. A digest of the protocol:
(§2)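 MTT viability assay run over 5 days on a panel of eight lines (L929, KB3.1, A431, A549, SKOV-3, PC-3, MCF-7, U2OS). IC50 values were derived.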
For orientation: Tetrazolium assays rely on reduction of a dye to a coloured formazan, in cell work by metabolically active cells.

In a further assay the test system is Lepidium sativum. Kind of assay: Phytotoxicity against Lepidium sativum assessed as inhibition of seedling germination at 100 ug/disk. Type of assay: functional, organism-based.
The next assay deals with Staphylococcus aureus. In words: Antibacterial activity against Staphylococcus aureus DSM 346 by serial dilution method. Type of assay: functional, organism-based.
The test system of assay [3] is U2OS. Kind of assay: Cell cycle arrest in human U2OS cells assessed as small cells with reduced nuclear size at 10 ug/ml after 18 hrs by propidium iodide staining based flow cytometry (reference value: 0.19%). Also noted: scale not given: the % may be the effect or the level left. Type of assay: functional. A digest of the protocol:
as §1

Assay [4] relates to U2OS. In words: Cell cycle arrest in human U2OS cells assessed as accumulation at S phase at 10 ug/ml after 18 hrs by propidium iodide staining based flow cytometry (reference value: 19%). Type of assay: functional. A digest of the protocol:
as §1

The next assay has as its system SK-OV-3. Kind of assay: Cytotoxicity against human SKOV3 cells assessed as reduction in cell viability after 5 days by MTT assay. The format is functional, cell-based. As to conditions: SK-OV-3, 120 h. A digest of the protocol:
as §2

A further assay has as its system KB 3-1. Kind of assay: Cytotoxicity against human KB3-1 cells assessed as reduction in cell viability after 5 days by MTT assay. The format is functional, cell-based. As to conditions: KB 3-1, 120 h. A digest of the protocol:
as §2

The test system of a further assay is Rhodotorula glutinis. In words: Antifungal activity against Rhodotorula glutinis DSM 10134 by serial dilution method. The format is functional, organism-based.
For assay [5], the system named is U2OS. In words: Cytotoxicity against human U2OS cells assessed as reduction in cell viability after 5 days by MTT assay. Type of assay: functional, cell-based. As to conditions: 120 h. A digest of the protocol: as §2

The source made the active and inactive calls. No cut-off for these calls is given here.

With `CC(=O)CC1=C(C)C=C2C[C@@H](C)C(=O)[C@@H](C)[C@@H]2[C@H]1/C=C(C)/C=C(C)/C=C/C(=O)O`, the outcome in the assay on Yamadazyma tenuis, with Lepidium sativum, with Staphylococcus aureus and in the assay with Rhodotorula glutinis was inactive. The Activity in the assay on U2OS [1] is 3.45%; with U2OS [2], 1.96%; in the assay on U2OS [3], 25.5%; in the assay on U2OS [4], 9.62%. For the same compound, the half-maximal inhibitory concentration (IC50) came out at 10.1 µM in the assay with A-431, 15.6 µM in the assay with SK-OV-3, 2.5 µM with KB 3-1 and 6.8 µM with U2OS [5].
